Data: paper PMC7797712 (Medicinal Chemistry Research, 2021)
pEC50: −log10 of the molar value.

What was measured:
[1] = tested on: HBV replication in HepDES19 cells; experiment: Antiviral assay in HepDES19 cells; assay type: cell-based; details: Hepatitis B virus, HepDES19, read-out: EC50, inhibition of HBV-DNA replication
Summary of the method: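 HepG2-derived line with a tetracycline-inducible, envelope-deficient HBV genome; seeded in 24-well plates and kept tetracycline-free for 2 days. Then mock or twofold serial dilution for a further 4 days. Cytoplasmic HBV core DNA extracted and measured by qPCR. EC50 from regression on biologically triplicate experiments, two independent experiments.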

AML12HBV10 cells = experiment: Cytotoxicity assay in AML12HBV10 cells; assay type: cell-based, mouse
Summary of the method: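 Cells treated in tetracycline-free medium, as in the antiviral assay, with twofold serial dilution from 50 to 1.56 µM for 48 h. Viability checked by microscopy and measured by MTT. CC50 = concentration reducing viability by 50%.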

[2] = tested on: cytoplasmic HBV-DNA replication in AML12HBV10 cells; experiment: Antiviral assay in AML12HBV10 cells; assay type: cell-based, hepatitis B virus
Summary of the method: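 AML12-derived mouse hepatocyte line carrying a tetracycline-inducible, envelope-deficient HBV genome; seeded at 2 × 10^4 cells/well in tetracycline-free medium. Next day, mock or twofold serial dilution (10 to 0.08 µM) for 48 h. Cells lysed in Tris-HCl pH 7.5/EDTA/NaCl/1% NP-40. Half the lysate NaOH-denatured, neutralised, dot-blotted and hybridised with 32P-labelled HBV minus-strand riboprobe. Phosphorimager quantification; EC50 = concentration reducing HBV DNA by 50%.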

HBV core protein = HBV core protein (Hepatitis B virus genotype D subtype ayw, UniProt P03146); experiment: Western blot assay of HBV core protein dephosphorylation in AML12HBV_DE11 cells; assay type: cell-based; details: 30 h, ENAN-34017 2 µM, Bay 41-4109 2 µM, entecavir 1 µM
Summary of the method: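 Controls: cells kept with tetracycline, or tetracycline-free and mock treated. Test cells tetracycline-free, treated 30 h, then lysed in LDS loading buffer and boiled 100 °C for 20 min. Run on 12% Bis-Tris gel in MOPS buffer, transferred to PVDF. Hyper-phosphorylated and dephosphorylated/hypophosphorylated core protein detected by western blot; β-actin loading control.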

HBV core protein, sequence (P03146 whole entry): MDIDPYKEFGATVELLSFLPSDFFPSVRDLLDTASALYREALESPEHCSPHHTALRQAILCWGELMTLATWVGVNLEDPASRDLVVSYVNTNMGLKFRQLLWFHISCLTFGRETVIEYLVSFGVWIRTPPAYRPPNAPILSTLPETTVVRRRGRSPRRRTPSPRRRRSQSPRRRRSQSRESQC

SMILES: O=C1CCN(C(=O)Nc2ccc(F)c(Cl)c2)CN1Cc1ccc(F)cc1F [Compound 27, N-(3-chloro-4-fluorophenyl)-3-(2,4-difluorobenzyl)-4-oxotetrahydropyrimidine-1(2H)-carboxamide]
- pEC50 [1]: 6.08
- Cytotoxicity at 50 μM (AML12HBV10 cells): no cytotoxicity
- EC50 (50% inhibitory concentration of cytoplasmic HBV-DNA replication) ([2]; AML12HBV10 cells, 48 h treatment, dot-blot hybridization): submicromolar
- Potency increase relative to 21 ([2]; AML12HBV10 cells, EC50 ratio): fourfold potency increase
- pEC50 ([2]; Hepatitis B virus, AML12HBV10, 48 h, read-out: EC50 (50% inhibitory concentration of cytoplasmic HBV-DNA replication)): 6.28
- Effect on Cp dephosphorylation (HBV core protein): inhibited Cp dephosphorylation
